# T cruzi repl: blocks replication of Trypanosoma cruzi; T. cruzi beta-gal in NIH3T3, luminescence, 90 h; inhibition, % (test concentration not listed); 300,000 tested, 1.4% active; AID 1885;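 active = mean inhibition across valid replicates above about 55%, limit read from the data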;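 also: signal also drops with host cell toxicity which is not excluded here; 0% = plate median of DMSO wells and 100% = zero luminescence signal; higher percent means less beta-gal luminescence so fewer parasites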
#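 System: NIH/3T3 fibroblasts plus reporter T. cruzi. Medium: DMEM plus 2% FBS. Probe or stimulus: 5000 reporter trypomastigotes per well. Compound: single 50 nL compound addition per well in DMSO. Incubation: co-culture of at least 90 h after 3 h attachment. Detection: GalScreen β-gal luminescence, detergent lysis, 60 min. Evaluation: parasite load inhibition, %.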
# CHT block: human CHT choline transport inhibition; 310,000 tested, 0.86% active; AID 488975; CHT-expressing cells, membrane potential dye, choline response; stronger effect = lower value; B-score at 10 µM; Q9GZV3;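 active = B-score over 3 SD under the library average, and starting fluorescence ratio not unusually high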;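 also: choline stimulus applied at its EC90 after an EC20 pre-addition; B-score computed on integrated fluorescence ratio after choline addition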
# Target sequence (Q9GZV3 whole entry, looked up): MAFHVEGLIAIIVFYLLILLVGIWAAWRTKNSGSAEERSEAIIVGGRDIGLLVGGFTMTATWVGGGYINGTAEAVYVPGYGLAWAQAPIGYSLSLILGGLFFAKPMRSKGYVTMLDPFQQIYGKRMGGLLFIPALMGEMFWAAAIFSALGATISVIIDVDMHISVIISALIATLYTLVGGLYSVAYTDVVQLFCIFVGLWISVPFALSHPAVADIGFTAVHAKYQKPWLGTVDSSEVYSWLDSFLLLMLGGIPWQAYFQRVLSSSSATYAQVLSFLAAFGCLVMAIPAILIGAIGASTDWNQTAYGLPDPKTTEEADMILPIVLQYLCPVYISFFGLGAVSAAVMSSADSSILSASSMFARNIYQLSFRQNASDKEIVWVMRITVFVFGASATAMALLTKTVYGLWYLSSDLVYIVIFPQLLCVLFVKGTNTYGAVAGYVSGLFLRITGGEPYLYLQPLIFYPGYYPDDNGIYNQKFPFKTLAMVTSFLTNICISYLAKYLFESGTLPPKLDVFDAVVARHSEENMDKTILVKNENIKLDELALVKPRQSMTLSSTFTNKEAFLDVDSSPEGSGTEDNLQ
# PolyA inh: inhibitors of polyadenylation in S. cerevisiae; 300,000 tested, 0.02% active; activity score, % at 12 µM; S. cerevisiae SKY197-pL101 polyadenylation reporter, beta-gal luminescence; efflux-impaired pdr1/pdr3 knockout yeast; score 100 = 6 SD above DMSO;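 active = lowest replicate activity score at least 50, where 100 means six control SD above control mean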;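 also: yeast exposed to compound for 9 h at 30 °C; higher score means more reporter readthrough which indicates perturbed polyadenylation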
# CHT allo act: allosterically activates the human high affinity choline transporter. 310,000 tested, 0.49% active. Q9GZV3. B-score at 10 µM. CHT-expressing cells, membrane potential dye, choline EC20; stronger effect = higher value; LV-AA mutant CHT in HEK293 cells;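 active = initial fluorescence not abnormally high and integrated response B-score, plate-corrected, over 3 SD above library mean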
# * marks the source's active call; other numbers are inactive results; i = inactive; nt = no result shown. A selection: hits, their analogues and other compounds. The true share with any hit is near 2.6%.
SMILES,T cruzi repl,CHT block,PolyA inh,CHT allo act
COc1cc(/C=N/NC(=O)c2ccncc2)c([N+](=O)[O-])cc1OC,-7.7,i,5.8,i
COc1ccc(CCNCc2ccc(OCC(=O)N3CCCCC3)c(OC)c2)cc1OC,56.7*,i,-3.2,i
CC(C)(C)[C@@H]1CCC(=O)N(CC[C@H](N=[N+]=[N-])c2ccccc2)CC1,21.3,i,13.7,i
O=c1[nH]c(-c2ccccn2)nc(C(F)(F)F)c1Br,65.6*,i,-23.0,i
Cn1cccc1C(=O)Nc1nc(-c2ccccn2)cs1,65.5*,i,-13.7,i
N=c1c2c(-c3ccccc3)c(-c3ccccc3)n(Cc3ccco3)c2ncn1CCO,34.3,i,-20.4,i
Cc1nc(-c2ccc(Cl)cc2)sc1C1(C)CC(c2cccc(F)c2)=NO1 (stereo not given),-20.5,i,4.8,i
Cc1ccc(C(=O)C[n+]2ccccc2)cc1,-17.4,i,6.8,i
CN(CC(=O)Nc1ccc(F)c(F)c1F)C1CCCCC1,-0.3,i,30.0,i
Cc1ccc(Cl)cc1NC(=S)N(Cc1ccccc1)Cc1cccnc1,76.3*,i,2.0,i
CCCOc1ccc(CNC(=O)C2CCN(c3nnc(N4CCCC4=O)s3)CC2)cc1,-5.1,i,10.5,i
CN(C)c1ccc(CNCC2CCCO2)cc1 (stereo not given),11.1,i,-3.2,i
O=C(COc1ccc(Br)cc1)Nc1ccc(CN2CCOCC2)cc1,-2.3,i,-56.6,i
O=C(NCc1ccccc1)C12CN(Cc3ccccc3)CC1C(c1cccc([N+](=O)[O-])c1)=NO2 (stereo not given),28.3,i,7.8,i
FC(F)(F)c1cnc(Sc2nc3nccc(-c4ccc(Cl)cc4)n3n2)c(Cl)c1,55.5*,i,5.7,i
O=C(c1ccc2c3c(cccc13)CC2)C1CCCN(C(=O)c2cccnc2)C1 (stereo not given),-11.2,i,-11.4,i
CSc1nc(Cl)cc(N2CCOCC2)n1,-8.2,i,20.8,i
CCOc1ccc(C(=O)NC(=S)Nc2ccccc2N2CCC(C)CC2)cc1[N+](=O)[O-],55.0*,i,-6.9,i
Cc1ccccc1OCC(=O)N/N=C/c1ccc([N+](=O)[O-])o1,60.8*,i,-9.6,i
Cc1ccc(Cl)c2sc(N3CCN(C(=O)c4ccco4)CC3)nc12,10.3,i,12.8,i
CCN(CC)CCN(C(=O)CCOc1ccccc1)c1nc2c(F)cc(F)cc2s1,56.1*,i,-4.9,i
Cc1nc([N+](=O)[O-])cn1CC(=O)c1ccc(Br)cc1,3.2,i,25.6,i
Cc1cc[n+](C2=C([O-])c3ccccc3C(=O)/C2=N\S(=O)(=O)c2cccs2)cc1C,57.4*,i,-7.4,i
CC1CC(C)CN(CCOCCSc2ccccc2)C1 (stereo not given),60.0*,i,-13.2,i
O=C(NCCC1CCCCN1S(=O)(=O)c1ccc(F)cc1)C(=O)Nc1ccccc1 (stereo not given),-7.2,i,0.0,i
SMILES,T cruzi repl,CHT block,PolyA inh,CHT allo act
Cc1ccc(Cl)cc1NC(=S)N/N=C/c1cccc2ccccc12,58.9*,i,9.2,i
CN(CC(=O)Nc1cccc(F)c1)C(=O)c1cc(S(=O)(=O)N(C)C)ccc1N1CCCC1,10.2,i,2.3,i
C/C(=C\C(=O)c1ccccc1)Nc1ccc(N2CCOCC2)cc1,64.2*,i,-18.7,i
COc1ccccc1CNC(=S)Nc1ccc2nc(N3CCN(C)CC3)cc(C)c2c1,57.4*,i,2.3,i
O=C(C1CCCN(Cc2ccc(Cl)cc2)C1)N1CCCCC1 (stereo not given),57.0*,i,-6.3,i
CC(=O)Nc1ccc(CN2CCCN(C)CC2)cc1,-3.8,i,-11.0,i
Cc1nn(C)cc1S(=O)(=O)Nc1ccccc1Br,-1.6,i,-0.6,i
COc1cc(C(=O)NCCC2=CCCCC2)cc(OC)c1OC,9.3,i,-24.2,i
O=C1N/C(=N\N=C\c2cccnc2)SC1Cc1ccc(SC(F)F)cc1 (stereo not given),61.8*,i,-13.0,i
CCCc1nnc2n1N=C(c1ccc(OC)c(OC)c1)CS2,-8.9,-5.02*,-4.8,i
CCCCN(CC)CCCNC(=S)Nc1ccc2nc3n(c(=O)c2c1)CCCCC3,56.0*,i,16.3,i
Cc1cccc(-c2nnc(SCC(=O)N3CCOCC3)o2)c1,-0.9,i,7.6,i
C(=N\Nc1nc(Nc2ccccc2)nc(N2CCOCC2)n1)/c1c[nH]c2ccccc12,72.3*,i,-2.1,i
O=c1cc(CCl)nc2sc3ccccc3n12,61.2*,i,-0.3,i
Cc1cc(C)cc(NC(=S)N2CCN(S(=O)(=O)c3ccccc3)CC2)c1,nt,i,nt,i
N=C(N)SCCc1cnc[nH]1,nt,i,nt,i
CC(NC(=O)CNC(=S)N(Cc1ccccc1)Cc1cccnc1)c1ccccc1 (stereo not given),54.5*,i,-10.0,i
Cc1c(C)n2c(SCC(=O)NCc3ccc4c(c3)OCO4)nnc2[nH]c1=O,2.9,i,8.4,i
CCOc1ccccc1CN1CCNC(=O)C1CC(=O)NC1CCCCCCC1 (stereo not given),25.5,i,1.8,i
CCCN(CC(=O)Nc1ccccc1C)C(=O)CCl,78.3*,i,0.8,i
Cn1c(=O)c([N+](=O)[O-])c(NCCc2ccccc2)c2ccccc21,59.1*,i,9.2,i
COC(=O)c1ccc(CSc2nc3ccccc3c(=O)n2-c2ccc(OC)c(OC)c2)o1,23.2,i,-10.4,i
C/C(=N\NC(=O)c1ccc(Cl)c(Cl)c1)c1ccc(Br)s1,70.1*,i,0.4,i
CCOCCc1nnc(NC(=O)CCS(=O)(=O)c2ccccc2)s1,1.8,i,14.1,i
O=C(NCC1CCCCC1)c1ccccc1[N+](=O)[O-],-17.7,i,4.7,i
OCCCCNCc1ccc(OCc2ccc(Cl)cc2Cl)cc1,60.0*,i,-33.0,i
O=C(c1cc(Cl)ccc1OCc1ccccc1)N1CCOCC1,6.9,i,14.8,i
Cc1ccccc1-n1cnc2c(sc3nc(N4CCOCC4)c4c(c32)CCCC4)c1=O,71.3*,i,-27.3,i
